From PubChem BioAssay AID465 (The Scripps Research Institute Molecular Screening Center, 2006)
About 130 (0.21%) of roughly 62,000 compounds were called active.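 Rule for the calls: active = inhibition above the mean of all tested compounds plus 3 SD (cut at about 40% in these data); inactive = the rest.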 For the sample, actives were picked, then their nearest neighbours and some compounds at random.

Experiment: lowered NF-kB luciferase signal in HEK293 cells – cell-based, HEK-293 luciferase reporter, PMA/ionomycin, luminescence, antigen receptor NF-kB inhibitor project, primary screen (AID 465);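 note: 0% = stimulated DMSO wells and 100% = 10 µM reference inhibitor 5653914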
Details: HEK-293 NF-kB luciferase reporter, at 3 µM, active compounds read high
In short: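 System: NF-kB luciferase reporter HEK-293 cells | Replication: Single test | Control set: DMSO vs reference inhibitor | Evaluation: % inhibition | Schedule: 1 h pretreatment, 16 h stimulation, 37 °C | Probe or stimulus: PMA with ionomycin | Compound dosing: One dose, 3 µM | Detection: Luciferase luminescence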

inhibition, inactive:
CC(C)C(=O)N1CCN(CCN=CC2=C(O)CC(c3ccco3)CC2=O)CC1 (configuration not stated) 9.5%
COc1cccc(NC(=O)Cn2cnc3sc(C)c(S(=O)(=O)N4CCN(C)CC4)c3c2=O)c1 11.9%
CCOC(=O)CSc1nnc(CNC(=O)c2cccs2)n1-c1cc(OC)ccc1OC 9.1%
O=C(OCC(=O)N1CCCC1)c1ccco1 9.6%
CC1=CC(C)(C)N(C(=O)CSc2nccn2C)c2cc(C)ccc21 0%
c1n[nH]c(NCc2ccc3c(c2)OCO3)n1 0.1%
Cc1cccc(-n2c(N)c(C(=O)N3CCN(C)CC3)sc2=S)c1 8.2%
CCOCCc1c(O)nc(SCC(=O)NCc2ccco2)[nH]c1=O 2.4%
CCOC(=O)N1CCN(C(=O)c2cc3c(ccc4ccccc43)oc2=O)CC1 12.5%
NC(=O)C1CC=CCC1C(=O)OCC(Cl)=C(Cl)Cl (configuration not stated) 0.1%
O=C(Nc1cnccn1)c1cccnc1 14.9%
CC1CCCCC1NC(=O)CCS(=O)(=O)c1cccc2nonc12 (configuration not stated) 10.9%
COC(=O)[C@H](C)NC(=O)Nc1ccc(OC(F)(F)F)cc1 11.6%
N#CC1=C(N)OC2=C(C(=O)CCC2)C1C1CC=CCC1 (configuration not stated) 16.6%
CCOc1ncccc1C(=O)OCc1cn2cc(Cl)ccc2n1 7.4%
CCN(CC)S(=O)(=O)c1ccc2nc(COC(=O)c3n[nH]c4ccccc34)[nH]c2c1 12.4%
O=C(NCCCCO)C(F)(F)C(F)(F)C(F)(F)C(=O)NCCCCO 13.3%
Cc1ccc(NC(=O)CN2CCC3(O)CCCCC3C2c2ccc3c(c2)OCO3)c(C)c1 (configuration not stated) 0.9%
CCOC(=O)CSc1nncc2ccc(OC)c(OC)c12 2%
CCCCC(=O)Nc1cc(C)c2c(=O)oc3ccccc3c2n1 2.7%
COC(=O)NC1(C(F)(F)F)NC(=O)N(C2CCCCC2)C1=O (configuration not stated) 9.8%
CC1(C)NC(=O)N(CCOc2cccc(Oc3ccccc3)c2)C1=O 21.8%
O=C(C(NS(=O)(=O)c1cccc2nsnc12)c1ccccc1)N1CCN(c2ccccn2)CC1 (configuration not stated) 10.9%
Cc1nc(C)c(C(=O)Nc2ccc(C)c(F)c2)o1 19.9%
Cc1cccc2cc(CN(Cc3ccc4c(c3)OCO4)Cc3nnnn3C3CCCC3)c(=O)[nH]c12 26.6%
COc1ccc2c(c1)CCc1c(C(=O)Nc3c(C)n(C)n(-c4ccccc4)c3=O)noc1-2 23.3%
O=P(c1cccs1)(c1cccs1)c1cccs1 22.9%
COCCCN1C(=O)C(=O)/C(=C(/O)c2ccc3c(c2)CC(C)O3)C1c1cccnc1 (configuration not stated) 7.3%
CCOc1ccc(OCc2ccc(C(=O)Nc3cccc(C)n3)o2)cc1 -17.7%
CCN1C(=O)C(C(=O)NC(C)c2ccccc2)C2CC1(C)Oc1ccccc12 (configuration not stated) 14.7%
COC(=O)[C@H](C(C)C)n1c(C)c(C(C)=O)c(C(C)=O)c1C -9.6%
CCN(CC)C(=O)N1CCN(C(=O)c2ccc(C)cn2)CC1 4.3%
O=C(Nc1cccc2c1CCCC2)C1CCN(C(=O)NC2CCCCC2)CC1 16.4%
N#CCCn1cnc2ccccc21 13.5%
O=C(Nn1cnc2ccccc2c1=O)c1ccc(F)cc1Cl -16.4%
CCCS(=O)(=O)C(=C1Nc2ccccc2N1)S(=O)(=O)CCC 3.3%
O=C(NCc1ccco1)c1cc2sccc2n1Cc1ccc(F)cc1 19.8%
Cc1ccc(-c2noc(CCC(N)=O)n2)cc1 19.8%
Cc1nn(-c2ccccc2)c(C)c1C(=O)OCC(=O)NC(=O)NC1CCCCC1 8.4%
CCN(CC)CCNC(=O)Cn1cnc2sc(C)c(S(=O)(=O)N3CCOCC3)c2c1=O 4.3%
CCCCN(C)Cc1c(C)[nH]c2ccc(Cl)cc2c1=O 9.1%
Cc1nnc(Sc2nc3c(c(=O)[nH]c(=O)n3C)n2Cc2ccccc2)s1 -1.3%
CNC(=O)c1nnn(-c2ccccc2)c1C(=O)NC 14%
O=C(CCn1c(=O)oc2ccccc21)Nc1ccon1 6.5%
CCn1nnc(NC(=O)c2c(OC)cccc2OC)n1 10.1%
C=CCC(NCCCO)c1cccc(OC)c1OC (configuration not stated) 7.1%
CCC(=O)Nc1ccccc1C(=O)N1CCN(Cc2ccccc2)CC1 9.5%
